The list is not random: actives were taken first. Their share in the collection is about 4.6%.
Rtt109 HAT inh = C. albicans Rtt109 histone acetyltransferase inhibition. AID 540336. actives 0.16% (n = 330,000). Q5AAJ8. inhibition, % at 34.9 µM. purified Rtt109/Vps75, ThioGlo CoA-SH fluorescence, 4 h;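 active = inhibition of at least 50% in every replicate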
HDAC3 inhib = human HDAC3 inhibition; recombinant HDAC3, fluorogenic peptide/trypsin coupled, fluorescence; inhibition, % at 8.3 µM; actives 0.15% (n = 320,000); AID 2718; in the data active = inhibition above about 26%, passing the limit was not always enough
FAS TE block = FAS thioesterase (human) inhibition; P49327; recombinant FAS-TE, OMFH fluorogenic substrate, fluorescence endpoint; inhibition, % at 15 µM; actives 0.67% (n = 360,000); AID 602261;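 active = compounds whose normalised, plate-corrected inhibition of enzyme fluorescence in the single-dose primary screen is 50% or more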
M18AAP inhibitor = PfM18AAP enzyme inhibition; actives 1.2% (n = 290,000); recombinant PfM18AAP, H-Glu-NHMec fluorogenic cleavage; AID 1822; inhibition, % at 7.35 µM;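 active = inhibition above the campaign mean inhibition over all tested compounds plus 3 SD, cut at about 28% in these data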
ALR H2O2 inh = blocks human ALR sulfhydryl oxidase activity. AID 485317. inhibition, % (no concentration beside the values). P55789. purified ALR, DTT oxidation, H2O2 HRP-luminol luminescence. actives 3.8% (n = 290,000);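 active = mean replicate inhibition above about 79%, with every replicate also reaching it, limit read from the data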
UCH37 DUB inh = blocks the human deubiquitinase UCH37; Q9Y5K5; purified proteasome/UCH37, Ub-AMC cleavage fluorescence; inhibition, % (no concentration beside the values); actives 0.33% (n = 330,000); AID 588478;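 active = mean inhibition over replicate wells above about 20%, limit read from the data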
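Signal – fluorescence, ex 355 nm, em 460 nm · System – Proteasome-bound UCH37 · Input – 0.15 nM proteasome as dispensed · Timing – 30 min preincubation with enzyme, 25 min cleavage at room temperature · Read-out basis – percent inhibition of cleavage signal versus uninhibited and no-proteasome wells · Medium – Tris-HCl pH 7.4 with ATP-MgCl2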
FAS-TE inh conf = FAS thioesterase (human) inhibition, confirmation | recombinant FAS-TE, OMFH fluorogenic substrate, fluorescence | inhibition, % at 15 µM | actives 45% (n = 2,300) | shares compounds with FAS TE block;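 active = compounds inhibiting the enzyme by at least 50% at 15 µM in any one of the replicates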
A number is an active result; i = inactive; nt = no result shown.

SMILES	Rtt109 HAT inh	HDAC3 inhib	FAS TE block	M18AAP inhibitor	ALR H2O2 inh	UCH37 DUB inh	FAS-TE inh conf
CCn1c(/C=C/c2cc(Br)ccc2O)nc2ccccc2c1=O	i	i	i	i	i	i	nt
Cn1c(=O)n(C)c2cc([N+](=O)[O-])c(N3CCN(S(=O)(=O)c4ccc(C(C)(C)C)cc4)CC3)cc21	i	i	72.9	i	i	i	i
C(=NN=Cc1ccccn1)c1ccccn1	nt	nt	nt	nt	nt	i	nt
CCC1=NN(C(=O)c2cccc(Br)c2)C(O)(c2ccc(Br)cc2)C1 (stereo unspecified)	nt	i	52	i	i	i	i
COc1ccc([C@H]2CC(=O)C=C(c3ccc(Cl)c(C(F)(F)F)c3)C2)cc1	i	i	53.8	nt	i	i	i
O=C(Cc1csc(N2CCOCC2)n1)NN=Cc1ccc(Cl)cc1Cl	nt	nt	nt	nt	nt	i	nt
O=C(NN=Cc1cccnc1)c1ccc2ccccc2c1O	nt	nt	nt	nt	nt	i	nt
Cc1csc(NC(=O)Nc2ccc(Cl)cc2)n1	i	i	i	i	i	i	nt
COc1ccc(-c2csc(NC(=O)c3ccccc3NS(=O)(=O)c3ccc(C)cc3)n2)cc1	i	i	55.5	i	i	i	48.9
O=C(C[C@H]1C[C@H](C(=O)N2CCOCC2)[C@@]2(CCC3CCCC3)c3[nH]c4ccc(Cl)cc4c3CCN2C1=O)NCCCn1ccnc1	i	nt	54.6	nt	nt	i	i
CN(CC(=O)N1CCN(c2cccc(Cl)c2)CC1)S(=O)(=O)c1cnc[nH]1	i	i	i	i	i	i	nt
Cc1cccc(NC(=S)/N=C(\N)Nc2nc(C)c3ccccc3n2)c1	i	i	59	i	i	i	i
CC(=NNC(=O)c1nnn(-c2nonc2N)c1COc1ccccc1)c1ccc(O)cc1	nt	nt	nt	nt	nt	i	nt
O=C(O)c1ccc(NN=Cc2cc3cc4c(cc3nc2Cl)OCCO4)cc1	nt	nt	nt	nt	nt	i	nt
CNC(=S)NN=C(C)c1ccc2c(c1)OCO2	nt	nt	nt	nt	nt	i	nt
CCCCCc1cc(=O)[nH]c(=S)[nH]1	i	i	i	i	i	i	nt
O=C(NC(=S)Nc1ccccc1)c1cc([N+](=O)[O-])ccc1N1CCOCC1	i	i	58	i	i	i	51
CN1C(=O)/C(=C/c2cc(N=Nc3ccccc3)ccc2O)SC1=S	i	i	58.5	i	i	i	i
CCCNC(=O)c1ccc(N2CCC3(CC2)CC(c2cccc(Br)c2)=NO3)c(NC(=O)c2c(Cl)cccc2Cl)c1	i	i	54	nt	i	i	i
CN(C)c1ccc(C=Nn2cnn(Cc3ccccc3Cl)c2=S)cc1	nt	nt	nt	nt	nt	i	nt
Cc1cccn2c(=O)nc(SCC(=O)N3N=C(c4cccs4)CC3c3ccc(F)cc3)nc12 (stereo unspecified)	i	nt	54	nt	nt	i	i
COc1ccc(-c2csc(NNC3=NCCCCC3)n2)cc1	nt	i	nt	i	i	i	nt
O=C(CC1C[C@H](C(=O)N2CCOCC2)[C@@]2(CCC3CCCC3)c3[nH]c4ccccc4c3CCN2C1=O)NCCN1CCOCC1 (stereo partly specified)	i	i	76.2	nt	nt	i	87.4
COc1ccc(CNC(=O)CSCc2cnn(-c3ccccc3)c2-n2cccc2)cc1	i	i	i	i	i	i	nt
Cc1nn(-c2ccccc2Cl)c(Cl)c1C=NNc1cccc(C(=O)O)c1	nt	nt	nt	nt	nt	i	nt
SMILES	Rtt109 HAT inh	HDAC3 inhib	FAS TE block	M18AAP inhibitor	ALR H2O2 inh	UCH37 DUB inh	FAS-TE inh conf
Cc1ccc(C=NNC(=O)c2cc3c(ccc4ccccc43)o2)cc1[N+](=O)[O-]	nt	nt	nt	nt	nt	i	nt
CCc1ccc(NC(=O)C(C)OC(=O)c2cccc(S(=O)(=O)N3CCc4ccccc4C3)c2)cc1 (stereo unspecified)	i	i	52	i	i	i	i
O=C(CC1C[C@H](C(=O)N2CCOCC2)[C@@]2(CCC3CCCC3)c3[nH]c4ccccc4c3CCN2C1=O)NCCc1ccccn1 (stereo partly specified)	i	i	80.5	nt	i	i	90.7
CSc1ccc(C=NNC(=O)c2ccc(-n3cnnn3)cc2)cc1	nt	nt	nt	nt	nt	i	nt
O=C(NN=Cc1sc(N2CCCCC2)nc1-c1cccs1)c1cccnc1	nt	nt	nt	nt	nt	i	nt
CC(C)[C@H](NC(=O)OC(C)(C)C)c1nnc(S(=O)(=O)Cc2c(F)cccc2Cl)o1	i	i	83	nt	i	i	82
O=C(NC(=S)Nc1cccnc1)c1ccccc1	i	i	i	i	i	i	nt
O=C(NCCCCc1ccccc1)C1CC(c2cccc([N+](=O)[O-])c2)=NO1 (stereo unspecified)	i	i	66	i	i	i	76
O=C(NC(=S)Nc1cc([N+](=O)[O-])ccc1O)c1ccc2c(c1)OCO2	i	i	i	i	i	i	nt
Cc1cccc(C)c1OCc1nc2ccccc2c(=O)n1N=Cc1ccc(OCC(=O)O)cc1	nt	nt	nt	nt	nt	i	nt
Fc1c(F)c(F)c(N/N=C/c2c[nH]c3ccccc23)c(F)c1F	i	32	51	i	i	nt	58
O=C(CN1CCN(c2cccc(Cl)c2)CC1)Nc1ccc([N+](=O)[O-])cc1C(=O)Nc1ccccc1F	i	i	60	i	i	i	i
COc1ccc([C@@H]2C[C@H]3[C@@H](CN2S(=O)(=O)c2ccccc2)C(=O)C[C@@H](c2ccc(OC)cc2)N3S(=O)(=O)c2ccccc2)cc1	nt	nt	76	nt	nt	nt	i
N/C(=N\OC(=O)c1ccccc1Cl)c1ccccn1	i	i	i	i	i	i	nt
O=C(c1ccoc1)N1CCC2(CC1)Oc1ccc(F)cc1C(=O)C21CC(c2ccc(Cl)cc2)=NO1 (stereo unspecified)	i	i	74.3	nt	i	i	i
CCOC(=O)NN=C1CC(C)CC(C)(C)C1 (stereo unspecified)	nt	nt	nt	nt	nt	i	nt
Cc1ccccc1OCC(=O)NN=Cc1cc2ccccc2nc1Cl	nt	nt	nt	nt	nt	i	nt
S=c1[nH]nc(-c2ccncc2)n1N=Cc1cccc(Cl)c1	nt	nt	nt	nt	nt	i	nt
CCc1ccc(C=NNC(=O)c2cc(C3CC3)nc3ccccc23)s1	nt	nt	nt	nt	nt	i	nt
Cc1ccc(C(=O)Nc2cccc(S(=O)(=O)N3CCCCC3)c2)cc1[N+](=O)[O-]	i	i	52.9	nt	i	i	i
COc1cc(-c2ccc(Nc3ccccc3C(=O)O)c(OC)c2)ccc1Nc1ccccc1C(=O)O	i	nt	71	i	nt	25	73
O=C(Nc1ccc(Cl)cc1)N1CCCN(c2ccc(C(F)(F)F)cc2[N+](=O)[O-])CC1	i	i	54	i	i	nt	i
Cc1ccc(S(=O)(=O)N2C[C@H]3[C@H]4C(=O)N(c5ccccc5)C(=O)[C@H]4CC(=O)[C@H]3[C@@H]2c2cccc3ccccc23)cc1	nt	nt	84	nt	nt	nt	46
Cc1ccc2nc(N/C(N)=N/S(=O)(=O)c3ccc([N+](=O)[O-])cc3)nc(C)c2c1	i	i	67	i	i	i	55
CCn1c(-c2csc(C(C)C)c2)n[nH]c1=S	i	i	i	i	i	i	nt

Bioassay records from PubChem.
